The text below walks through data of ChEMBL document CHEMBL1131135, “Substituted 4-acylpyrazoles and 4-acylpyrazolones: synthesis and multidrug resistance-modulating activity” (J Med Chem, 1998).

The target in assay [1] is ATP-dependent translocase ABCB1 (Homo sapiens, UniProt P08183). Kind of assay: Compound was tested for inhibition of daunomycin efflux in the resistant human T-lymphoblast cell line CEM vcr1000. Type of assay: functional, cell-based, CCRF-CEM.
In another assay the test system is L5178Y. As to the kind of experiment: Compound was tested for inhibition of rhodamine 123 efflux in mdr 1 transfectant L5178Y VMDRI C.06 mouse lymphoma cells. Type of assay: functional, cell-based. In outline: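 Cells at 1 × 10⁶/mL in RPMI1640 preloaded with rhodamine 123 (final 0.2 μg/mL, 0.53 μmol/L) for 15 min at 37 °C, then resuspended in 37 °C medium with modulator (eight concentrations, 1:2.5 serial dilution, 3 nM–500 μM). Aliquots taken at 0, 30, 60, 90, 120 s into ice-cold verapamil stop solution. Read by flow cytometry, 5000 events. Vmax/Km from exponential fit, parental-line diffusion subtracted. EC50 from dose–response, mean of ≥5 experiments.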

Sequence of ATP-dependent translocase ABCB1 (P08183 whole entry, the tested form may be a part): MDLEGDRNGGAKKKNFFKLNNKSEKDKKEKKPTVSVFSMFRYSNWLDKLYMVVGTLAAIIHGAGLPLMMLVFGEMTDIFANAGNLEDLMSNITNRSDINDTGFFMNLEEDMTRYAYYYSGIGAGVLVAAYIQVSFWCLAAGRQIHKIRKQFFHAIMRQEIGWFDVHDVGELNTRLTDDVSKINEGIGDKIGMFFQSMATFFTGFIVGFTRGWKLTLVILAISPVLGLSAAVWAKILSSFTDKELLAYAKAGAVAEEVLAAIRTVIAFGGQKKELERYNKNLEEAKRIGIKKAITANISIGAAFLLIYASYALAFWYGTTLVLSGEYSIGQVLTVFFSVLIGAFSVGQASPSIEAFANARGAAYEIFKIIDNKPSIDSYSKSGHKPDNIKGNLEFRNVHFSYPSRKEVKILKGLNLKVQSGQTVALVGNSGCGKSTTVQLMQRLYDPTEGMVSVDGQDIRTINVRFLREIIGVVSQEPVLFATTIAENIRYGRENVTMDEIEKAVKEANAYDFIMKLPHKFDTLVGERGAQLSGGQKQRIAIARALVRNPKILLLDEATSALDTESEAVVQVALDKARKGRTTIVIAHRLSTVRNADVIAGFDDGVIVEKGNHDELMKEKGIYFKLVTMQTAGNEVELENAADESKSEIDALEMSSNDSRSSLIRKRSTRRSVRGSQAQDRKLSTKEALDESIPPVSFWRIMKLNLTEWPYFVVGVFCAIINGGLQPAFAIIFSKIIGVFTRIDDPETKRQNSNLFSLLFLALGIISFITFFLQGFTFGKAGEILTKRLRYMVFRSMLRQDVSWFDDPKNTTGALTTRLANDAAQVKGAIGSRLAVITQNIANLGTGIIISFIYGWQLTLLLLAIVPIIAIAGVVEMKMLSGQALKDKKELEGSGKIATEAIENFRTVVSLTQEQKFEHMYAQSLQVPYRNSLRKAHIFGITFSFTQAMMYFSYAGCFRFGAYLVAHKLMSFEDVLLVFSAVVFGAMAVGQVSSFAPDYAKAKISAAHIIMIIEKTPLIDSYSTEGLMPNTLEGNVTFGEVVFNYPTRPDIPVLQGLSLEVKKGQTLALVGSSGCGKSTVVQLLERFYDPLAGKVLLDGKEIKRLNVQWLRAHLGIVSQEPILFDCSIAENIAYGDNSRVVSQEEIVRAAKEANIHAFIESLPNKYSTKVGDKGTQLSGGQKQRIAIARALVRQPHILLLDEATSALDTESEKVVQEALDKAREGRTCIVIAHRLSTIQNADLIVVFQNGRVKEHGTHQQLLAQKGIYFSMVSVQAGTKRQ

On to `Cc1c(C(=O)c2ccccc2)c(=O)n(-c2ccccc2)n1CC(O)CNC(C)(C)C` (centres undefined), for which the values for the EC50 (in assay [1]; with L5178Y) were 81.3 µM and 168 µM, respectively.
On to `Cc1ccccc1N1CCN(CC(O)Cn2c(C)c(C(=O)c3ccccc3)c(=O)n2-c2ccccc2)CC1` (centres undefined), for which the EC50 in assay [1] is 0.89 µM; in the assay with L5178Y, 2.43 µM.
The matching figures for `Cc1c(C(=O)c2ccccc2)c(=O)n(-c2ccccc2)n1CC(O)CN(C(C)C)C(C)C` (centres undefined): 12.6 µM and 21.9 µM.
With `Cc1nn(C)c(OCC(O)CN(C(C)C)C(C)C)c1C(=O)c1ccccc1` (centres undefined), in assay [1], the midpoint of the response, the EC50, lay at 1.21 µM.
Regarding `Cc1c(C(=O)c2cccs2)c(=O)n(-c2ccccc2)n1CC(O)CNC(C)(C)C` (centres undefined), the EC50 is 72.4 µM in assay [1] and 94.7 µM in the assay on L5178Y.
`CCC/N=C(\c1ccccc1)c1c(C)[nH]n(C)c1=O` came in with an EC50 in assay [1] of 273 µM.
On to `CCCNCC(O)Cn1c(C)c(C(=O)c2cccs2)c(=O)n1-c1ccccc1` (centres undefined), for which the figures for the EC50 (in assay [1]; with L5178Y) were 72.4 µM and 174 µM, respectively.
Taken in the same sequence, the figures for `CCCNCC(O)Cn1c(C)c(C(=O)c2ccccc2)c(=O)n1-c1ccccc1` (centres undefined) were 28.2 µM and 64.5 µM.
As to `Cc1c(C(=O)c2ccccc2)c(=O)n(C)n1CC(O)CN(C(C)C)C(C)C` (centres undefined), the response in assay [1] was half-maximal at 24.1 µM (EC50). That is a double-digit micromolar value.
Take `Cc1nn(-c2ccccc2)c(OCC(O)CN(C(C)C)C(C)C)c1C(=O)c1ccccc1` (centres undefined): the EC50 is 1.06 µM in assay [1] and 2.22 µM in the assay with L5178Y.
Regarding `Cc1ccccc1N1CCN(CC(O)Cn2c(C)c(C(=O)CCc3ccccc3)c(=O)n2-c2ccccc2)CC1` (centres undefined), a half-maximal response in assay [1] (EC50) required 0.21 µM.
Regarding `CCCCNCC(O)Cn1c(C)c(C(=O)CCc2ccccc2)c(=O)n1-c1ccccc1` (centres undefined), the figures for the EC50 (in assay [1]; with L5178Y) were 2.69 µM and 4.02 µM, respectively.
In assay [1], `CCC/N=C(\CCc1ccccc1)c1c(C)[nH]n(-c2ccccc2)c1=O` had a concentration for a half-maximal effect (EC50) of 3.79 µM.
Regarding `CCCNCC(O)Cn1c(C)c(C(=O)CCc2ccccc2)c(=O)n1-c1ccccc1` (centres undefined), the EC50 in assay [1] came out at 6.31 µM; in the assay with L5178Y, 15.2 µM.
The matching figures for `Cc1c(C(=O)CCc2ccccc2)c(=O)n(-c2ccccc2)n1CC(O)CNC(C)(C)C` (centres undefined): 7.76 µM and 17.8 µM.
As to `CCCNc1c(C(=O)c2ccccc2)c(C)nn1-c1ccccc1`, in assay [1], the EC50 came to 11 µM.
The compound `CC1=NN(c2ccccc2)C(=O)/C1=C(/c1ccccc1)N1CCN(c2ccccc2C)CC1` registered an EC50 in assay [1] of 0.68 µM.
Turning to `CCCNc1c(C(=O)CCc2ccccc2)c(C)nn1-c1ccccc1`, the 50% effective concentration (EC50) in assay [1] worked out at 8.38 µM.
Consider `Cc1c(C(=O)CCc2ccccc2)c(=O)n(-c2ccccc2)n1CC(O)CNC(C)C` (centres undefined), for which the EC50 came to 11.8 µM in assay [1] and 34.2 µM in the assay with L5178Y.
The matching figures for `Cc1c(C(=O)c2cccs2)c(=O)n(-c2ccccc2)n1CC(O)CNC(C)C` (centres undefined): 123 µM and 648 µM.
Regarding `Cc1c(C(=O)c2ccccc2)c(=O)n(-c2ccccc2)n1CC(O)CNC(C)C` (centres undefined), the EC50 in assay [1] was 83.2 µM; in the assay with L5178Y it was 226 µM.

As a reminder, the EC50 is the concentration at which the effect is half-maximal. High values mean lower potency in that assay, low ones higher potency in that assay.
